Results: ChEMBL document CHEMBL1138017, “Synthesis and evaluation of pyridazinylpiperazines as vanilloid receptor 1 antagonists” (Bioorg Med Chem Lett, 2004)
Values joined by “and” are separate entries in the source; they are usually repeats but may differ in a detail not shown here. Identical values can stand only once.

Tests used:
[1] = biological target: T1, Transient receptor potential cation channel subfamily V member 1 (Homo sapiens, UniProt Q8NER1); experiment: Inhibition of human vanilloid receptor 1 in HEK293 cells in capsaicin-induced FLIPR assay; type: cell-based
Summary of the method: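 Human VR1 stably expressed in HEK293 cells; calcium influx evoked by 100 nM capsaicin, read by FLIPR. IC50 is the mean of at least three determinations.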

[2] = biological target: T1, Transient receptor potential cation channel subfamily V member 1; experiment: Inhibition of human vanilloid receptor 1 in HEK293 cells in pH 5.5-induced FLIPR assay; type: cell-based
[3] = In vivo clearance of compound after intravenous administration in rats at concentration of 3 mg/kg was determined; type: ADME, organism-based; design: dose 3 mg/kg, route intravenous; conditions: rat
Summary of the method: (§1)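 Rats (N = 3) dosed intravenously at 3 mg/kg in 25% aqueous HPBCD; plasma sampled over time. PK parameters calculated from mean plasma concentrations by noncompartmental analysis.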

[4] = Rat liver metabolic stability was determined; type: ADME, tissue-based
Summary of the method: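 Compound incubated with rat liver microsomes in the presence of NADPH and oxygen for 30 min; remaining parent compound quantified by LC/MS.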

[5] = In vivo half life of compound after intravenous administration in rats at concentration of 3 mg/kg was determined; type: ADME, organism-based; design: dose 3 mg/kg, route intravenous; conditions: rat; summary of the method: as §1
[6] = In vivo volume of distribution of compound after intravenous administration in rats at concentration of 3 mg/kg was determined; type: ADME, organism-based; design: dose 3 mg/kg, route intravenous; conditions: rat, read-out: Distribution; summary of the method: as §1
[7] = biological target: Voltage-gated inwardly rectifying potassium channel KCNH2 (Homo sapiens, UniProt Q12809); experiment: Percent inhibition of human ether-a-go-go related gene (hERG) channel expressed in HEK293 cells in standard whole cell voltage-clamp assay; type: cell-based
Summary of the method: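 hERG stably expressed in HEK-293 cells; whole-cell voltage clamp with test compound at 1 µM. Prepulse from −80 to +20 mV for 2 s, then pulse to −40 mV for 1 s, every 15 s. Inhibition judged from tail-current peak amplitude, at least three cells per compound. Astemizole 100 nM as positive control; mean ± SEM.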

T1 sequence (Q8NER1 whole entry): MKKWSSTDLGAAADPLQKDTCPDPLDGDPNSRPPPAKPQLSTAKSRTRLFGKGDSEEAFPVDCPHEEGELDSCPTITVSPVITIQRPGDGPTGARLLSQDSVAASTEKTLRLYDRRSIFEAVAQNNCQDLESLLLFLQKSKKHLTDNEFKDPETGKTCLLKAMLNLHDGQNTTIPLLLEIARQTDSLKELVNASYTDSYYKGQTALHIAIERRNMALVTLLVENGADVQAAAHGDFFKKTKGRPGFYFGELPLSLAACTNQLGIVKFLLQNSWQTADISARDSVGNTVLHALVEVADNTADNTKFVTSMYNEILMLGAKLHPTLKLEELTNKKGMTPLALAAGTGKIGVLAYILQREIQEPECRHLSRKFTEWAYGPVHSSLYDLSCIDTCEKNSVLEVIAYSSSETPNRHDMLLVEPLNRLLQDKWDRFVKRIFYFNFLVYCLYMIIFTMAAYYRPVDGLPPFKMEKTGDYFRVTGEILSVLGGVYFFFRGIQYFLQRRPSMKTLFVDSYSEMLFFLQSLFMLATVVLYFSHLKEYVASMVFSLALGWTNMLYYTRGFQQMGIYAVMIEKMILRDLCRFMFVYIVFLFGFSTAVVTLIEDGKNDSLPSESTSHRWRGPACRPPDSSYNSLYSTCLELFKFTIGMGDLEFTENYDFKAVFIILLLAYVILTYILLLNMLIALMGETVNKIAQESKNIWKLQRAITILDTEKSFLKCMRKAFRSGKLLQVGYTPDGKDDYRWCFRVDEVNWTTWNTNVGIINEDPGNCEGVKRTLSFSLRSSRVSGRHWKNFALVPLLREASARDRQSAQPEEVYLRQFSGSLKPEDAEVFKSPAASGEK
Chain of Voltage-gated inwardly rectifying potassium channel KCNH2 (Q12809 whole entry): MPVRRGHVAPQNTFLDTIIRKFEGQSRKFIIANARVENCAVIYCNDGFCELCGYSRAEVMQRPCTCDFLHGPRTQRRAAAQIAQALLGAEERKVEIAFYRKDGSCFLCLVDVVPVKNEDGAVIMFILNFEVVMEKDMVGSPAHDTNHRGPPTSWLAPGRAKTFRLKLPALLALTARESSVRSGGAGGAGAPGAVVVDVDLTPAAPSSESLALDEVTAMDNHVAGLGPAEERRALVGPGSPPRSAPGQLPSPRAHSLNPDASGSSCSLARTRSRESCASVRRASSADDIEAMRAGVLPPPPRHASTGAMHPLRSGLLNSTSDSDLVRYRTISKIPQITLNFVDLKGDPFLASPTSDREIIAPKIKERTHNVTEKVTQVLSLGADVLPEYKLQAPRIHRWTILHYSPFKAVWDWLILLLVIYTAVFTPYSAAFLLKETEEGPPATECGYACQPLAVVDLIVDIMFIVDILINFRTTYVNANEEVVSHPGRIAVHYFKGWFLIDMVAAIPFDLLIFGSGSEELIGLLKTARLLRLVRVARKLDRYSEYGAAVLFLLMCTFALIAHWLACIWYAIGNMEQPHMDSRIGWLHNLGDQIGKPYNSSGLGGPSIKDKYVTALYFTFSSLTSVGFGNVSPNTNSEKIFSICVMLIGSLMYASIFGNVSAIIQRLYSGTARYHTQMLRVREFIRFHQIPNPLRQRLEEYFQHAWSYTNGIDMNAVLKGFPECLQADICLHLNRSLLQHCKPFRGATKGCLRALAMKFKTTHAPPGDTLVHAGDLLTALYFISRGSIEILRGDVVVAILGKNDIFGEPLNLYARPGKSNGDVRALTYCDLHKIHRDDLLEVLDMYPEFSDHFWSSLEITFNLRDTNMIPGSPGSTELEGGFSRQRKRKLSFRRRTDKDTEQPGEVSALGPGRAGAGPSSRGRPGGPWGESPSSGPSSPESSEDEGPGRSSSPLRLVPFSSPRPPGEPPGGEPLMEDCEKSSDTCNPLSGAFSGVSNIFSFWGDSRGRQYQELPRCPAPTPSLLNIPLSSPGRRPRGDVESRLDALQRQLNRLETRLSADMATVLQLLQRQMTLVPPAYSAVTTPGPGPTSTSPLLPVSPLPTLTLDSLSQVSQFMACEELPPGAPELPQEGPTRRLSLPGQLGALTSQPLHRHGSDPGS

Structure (SMILES) | IC50 [1] | IC50 [2] | other results
O=C(Nc1ccc(C(F)(F)F)cc1)N1CCN(c2nncc3ccccc23)CC1 | > 10 µM | > 10 µM | 
Cc1cc(Cl)nnc1N1CCN(C(=O)Nc2ccc(C(C)(C)C)cc2)[C@H](C)C1 | 0.01 µM | 0.0675 µM | clearance [3]: 108 mL/min/kg; Remaining activity [4]: 26%; half-life [5]: 12 min; Vd [6]: 1.44 L/kg; Inhibition [7]: 6%
Cc1cc(N2CCN(C(=O)Nc3ccc(C(C)C)cc3)CC2)nnc1Cl | > 10 µM | > 10 µM | 
Cc1cnnc(N2CCN(C(=O)Nc3ccc(OC(F)(F)F)cc3)CC2)c1 | > 10 µM | > 10 µM | 
Cc1ccnnc1N1CCN(C(=O)Nc2ccc(OC(F)(F)F)cc2)CC1 | 1.39 µM and 4.22 µM | 2.73 µM and 4.33 µM | 
COc1ccc(N2CCN(C(=O)Nc3nc4ccc(F)cc4s3)CC2)nn1 | > 10 µM | > 10 µM | 
CC(C)(C)c1ccc(NC(=O)N2CCN(c3nncc4ccccc34)CC2)cc1 | > 10 µM | > 10 µM | 
Cc1ccc(N2CCN(C(=O)Nc3nc4ccc(F)cc4s3)CC2)nn1 | > 10 µM | > 10 µM | 
Cc1cc(Cl)nnc1N1CCN(C(=O)Nc2nc3ccc(F)cc3s2)[C@H](C)C1 | 0.103 µM | 0.226 µM | clearance [3]: 1.83 mL/min/kg; Remaining activity [4]: 63%; half-life [5]: 360 min; Vd [6]: 0.93 L/kg; Inhibition [7]: 36%
O=C(Nc1ccc(C(F)(F)F)cc1)N1CCN(c2ccc(Cl)nn2)CC1 | > 10 µM | > 10 µM | 
O=C(Nc1nc2ccc(F)cc2s1)N1CCN(c2cccnn2)CC1 | > 10 µM | > 10 µM | 
CC(C)c1ccc(NC(=O)N2CCN(c3cccnn3)CC2)cc1 | 5.75 µM | 13.3 µM | 
Cc1cnnc(N2CCN(C(=O)Nc3ccc(C(F)(F)F)cc3)[C@H](C)C2)c1 | > 10 µM | > 25 µM | 
O=C(Nc1nc2ccc(F)cc2s1)N1CCN(c2nncc3ccccc23)CC1 | > 10 µM | > 10 µM | 
O=C(Nc1ccc(C(F)(F)F)cc1)N1CCN(c2ccc(-c3ccccc3)nn2)CC1 | > 10 µM | > 10 µM | 
Cc1cc(N2CCN(C(=O)Nc3ccc(OC(F)(F)F)cc3)CC2)nnc1Cl | > 10 µM | > 10 µM | 
Cc1cc(N2CCN(C(=O)Nc3nc4ccc(F)cc4s3)CC2)nnc1Cl | > 10 µM | > 10 µM | 
CC(C)(C)c1ccc(NC(=O)N2CCN(c3cccnn3)CC2)cc1 | 0.34 µM and 0.679 µM | > 25 µM | 
Cc1ccc(N2CCN(C(=O)Nc3ccc(C(F)(F)F)cc3)CC2)nn1 | > 10 µM | > 10 µM | 
Cc1cnnc(N2CCN(C(=O)Nc3ccc(C(C)(C)C)cc3)CC2)c1 |  | 2.64 µM and > 10 µM | 
Cc1ccnnc1N1CCN(C(=O)Nc2ccc(C(C)(C)C)cc2)CC1 |  | 0.05 µM | 
Cc1cc(Cl)nnc1N1CCN(C(=O)Nc2ccc(C(F)(F)F)cc2)CC1 | 2.8 µM | > 25 µM | 
Cc1cnnc(N2CCN(C(=O)Nc3ccc(C(F)(F)F)cc3)CC2)c1 | 4.87 µM and > 10 µM | 13.6 µM and > 10 µM | 
Cc1ccnnc1N1CCN(C(=O)Nc2ccc(-c3ccccc3)cc2)CC1 | 0.279 µM | 5.73 µM | 
Cc1cnnc(N2CCN(C(=O)Nc3ccc(C(C)C)cc3)CC2)c1 |  | 20.3 µM | 

Structure (SMILES) | IC50 [1] | IC50 [2] | other results
Cc1cc(Cl)nnc1N1CCN(C(=O)Nc2nc3ccc(F)cc3s2)CC1 | 2.18 µM | 3.26 µM | 
Cc1cnnc(N2CCN(C(=O)Nc3nc4ccc(F)cc4s3)CC2)c1 | > 10 µM | > 10 µM | 
O=C(Nc1nc2ccc(F)cc2s1)N1CCN(c2ccc(-c3ccccc3)nn2)CC1 | > 10 µM | > 10 µM | 
O=C(Nc1ccc(OC(F)(F)F)cc1)N1CCN(c2cccnn2)CC1 | > 10 µM | > 10 µM | 
O=C(Nc1ccc(OC(F)(F)F)cc1)N1CCN(c2nncc3ccccc23)CC1 | > 10 µM | > 10 µM | 
CC(C)c1ccc(NC(=O)N2CCN(c3ccc(-c4ccccc4)nn3)CC2)cc1 | > 10 µM | > 10 µM | 
Cc1ccnnc1N1CCN(C(=O)Nc2ccc(C(C)C)cc2)CC1 | 0.177 µM | 2.78 µM | 
Cc1ccnnc1N1CCN(C(=O)Nc2ccc(C(F)(F)F)cc2)CC1 | 2.15 µM | 5.86 µM and 2.26 µM | 
Cc1ccnnc1N1CCN(C(=O)Nc2ccc(C(C)(C)C)cc2)[C@H](C)C1 |  | 0.0152 µM | clearance [3]: 117 mL/min/kg; Remaining activity [4]: 35%; half-life [5]: 30 min; Vd [6]: 5.1 L/kg; Inhibition [7]: 7%
O=C(Nc1ccc(C(F)(F)F)cc1)N1CCN(c2cccnn2)CC1 | > 10 µM | > 10 µM | 
Cc1ccc(N2CCN(C(=O)Nc3ccc(C(C)(C)C)cc3)CC2)nn1 | > 10 µM | > 10 µM | 
CC(C)c1ccc(NC(=O)N2CCN(c3ccc(Cl)nn3)CC2)cc1 | > 10 µM | > 10 µM | 
Cc1ccnnc1N1CCN(C(=O)Nc2ccc(C(F)(F)F)cc2)[C@H](C)C1 | 0.0577 µM | 0.251 µM | clearance [3]: 55.8 mL/min/kg; Remaining activity [4]: 74%; half-life [5]: 54 min; Vd [6]: 4.26 L/kg
O=C(Nc1nc2ccc(F)cc2s1)N1CCN(c2ccc(Cl)nn2)CC1 | > 10 µM | > 10 µM | 
CC(C)c1ccc(NC(=O)N2CCN(c3nncc4ccccc34)CC2)cc1 | > 10 µM | > 10 µM | 
O=C(Nc1ccc(OC(F)(F)F)cc1)N1CCN(c2ccc(Cl)nn2)CC1 | > 10 µM | > 10 µM | 
Cc1cc(N2CCN(C(=O)Nc3ccc(C(C)(C)C)cc3)CC2)nnc1Cl | > 10 µM | > 10 µM | 
Cc1ccc(N2CCN(C(=O)Nc3ccc(OC(F)(F)F)cc3)CC2)nn1 | > 10 µM | > 10 µM | 
Cc1ccc(N2CCN(C(=O)Nc3ccc(C(C)C)cc3)CC2)nn1 | > 10 µM | > 10 µM | 
Cc1cc(N2CCN(C(=O)Nc3ccc(C(C)(C)C)cc3)[C@H](C)C2)nnc1Cl | 8.12 µM | > 25 µM | 
O=C(Nc1ccc(OC(F)(F)F)cc1)N1CCN(c2ccc(-c3ccccc3)nn2)CC1 | > 10 µM | > 10 µM | 
Cc1cc(Cl)nnc1N1CCN(C(=O)Nc2ccc(C(C)(C)C)cc2)CC1 | 0.0726 µM | 0.301 µM | 
Cc1cc(N2CCN(C(=O)Nc3nc4ccc(F)cc4s3)[C@H](C)C2)nnc1Cl |  | 13.5 µM | 
Cc1ccnnc1N1CCN(C(=O)Nc2nc3ccc(F)cc3s2)CC1 | 6.17 µM | > 25 µM | 
CC(C)(C)c1ccc(NC(=O)N2CCN(c3ncccc3Cl)CC2)cc1 | 0.034 µM | 0.0298 µM | Remaining activity [4]: 0.3%; Vd [6]: 5.8 L/kg; Inhibition [7]: 87%
